# Insulin prom inh = inhibitors of insulin promoter-driven GFP, primary screen, imaging, TRM-6 cells (human fetal islet line), eGFP reporter, cell count. reporter expression induced with tamoxifen. inhibition, % at 2 µM. 130,000 tested, 0.9% active. AID 1273, 2008;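 active means inhibition above the mean plus 3 SD, with well images judged a real hit on visual review, cut at about 60% in these data, passing the limit was not always enough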
# Measles CPE = compounds protecting cells from measles virus cytopathic effect, primary screen, measles RdRp inhibitor project, single point, MLSMR library, absorbance. Measles virus-infected cells, CPE protection. protection (pct of control), % at 4 µM. 140,000 tested, 1.5% active. AID 841, 2007; in the data active means protection mostly above about 24%, no sharp cut-off; inactive means mostly below about 26%
# Mdm2 ligase inh = MDM2-luciferase reporter signal enhancers, primary screen, MDM2 E3 ligase inhibitor project, cell-based, luminescence, 1536-well. E3 ubiquitin-protein ligase Mdm2 (Homo sapiens), Q00987. cell-based MDM2 ubiquitination luciferase reporter, 2 h; 0 = plate control, 100 = twice control, blank-subtracted. signal enhancement, % at 5 µM. 210,000 tested, 0.11% active;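 active means signal enhancement of 30% or more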;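 further: luminescence tracks abundance of the self-degrading MDM2-luciferase fusion protein; higher signal means inhibition of MDM2 E3 ligase activity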
# Target sequence (Q00987 whole entry, looked up, the tested form may be a part): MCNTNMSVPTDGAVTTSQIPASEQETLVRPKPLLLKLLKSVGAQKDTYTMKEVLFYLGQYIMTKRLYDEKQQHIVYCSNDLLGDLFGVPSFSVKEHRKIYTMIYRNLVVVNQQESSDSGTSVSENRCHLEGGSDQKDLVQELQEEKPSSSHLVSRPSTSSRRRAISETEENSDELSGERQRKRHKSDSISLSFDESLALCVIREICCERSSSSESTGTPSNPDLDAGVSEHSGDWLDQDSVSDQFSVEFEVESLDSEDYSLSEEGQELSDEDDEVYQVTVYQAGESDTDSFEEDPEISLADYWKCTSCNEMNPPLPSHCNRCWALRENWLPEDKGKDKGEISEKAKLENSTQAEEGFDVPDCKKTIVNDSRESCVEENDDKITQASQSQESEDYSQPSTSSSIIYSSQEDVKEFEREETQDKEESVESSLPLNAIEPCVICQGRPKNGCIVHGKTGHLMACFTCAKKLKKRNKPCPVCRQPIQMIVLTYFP
#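 Material: Stable MDM2–luciferase fusion reporter cells | Amount: 2000 cells seeded into each well | Dosing: One concentration, 5 µM, with 0.2% DMSO | Incubation: 4 h cell settling then 2 h compound exposure, 37 °C | Measured by: Luciferase luminescence | Read-out basis: % enhancement relative to plate controls after blank subtraction | Benchmarks: Control and blank well means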
# Yeast lifespan up = compounds extending yeast replicative lifespan, primary screen, S. cerevisiae, OD615; S. cerevisiae growth with nicotinamide; deaD strain in restrictive glucose medium; inhibition of the nicotinamide effect, % at 10 µM; 130,000 tested, 0.68% active; AID 775, 2007;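 active means inhibition above a set limit, placed 3 SD over the median of all compounds, cut at about 26% in these data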
#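 Material: Modified budding yeast, DeaD strain | Medium: Restrictive glucose medium | Probe or stimulus: 1.5 mM nicotinamide | Dosing: Single dose 10 µM compound, 0.25% DMSO | Times: 48 h at 30 °C | Technique: OD615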
# RAM network inh = inhibitors of the yeast RAM network, primary screen, dse1pr::URA3 reporter, 5-FOA selection; AID 868, 2007; inhibition, % at 50 µM; S. cerevisiae dse1pr::URA3 reporter, 5-FOA growth OD615, 2 d; analog-sensitive cbk1-as2 kinase mutant strain; 190,000 tested, 1.8% active;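 active means inhibition above a set limit, 3 SD over mean compound inhibition, cut at about 8.4% in these data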;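 further: inhibition rescues growth on 5-FOA so higher OD means more RAM inhibition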
# BB579 growth dn = growth inhibitors of yeast BB579 in restrictive medium, primary screen, yeast lifespan-shortening project, S. cerevisiae. OD615, 48 h. inhibition, % at 10 µM. 140,000 tested, 0.51% active;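 active means inhibition above a set limit, 3 SD over the mean compound inhibition, cut at about 44% in these data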
#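 Assay system – yeast BB579 (DeaD) · Dosing – single compound dose of 10 µM, 0.25% DMSO final · Detection – OD615 turbidity measurement · Buffer or medium – CSMM-D restrictive synthetic medium containing dextrose (glucose) · Benchmarks – positive control amphotericin B 10 µg/mL · Incubation – 48 h exposure, 30 °C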
# Hits are given with their value; n = inactive; x = no result given. An excerpt weighted towards active compounds, which were near 4% of everything screened.
SMILES,Insulin prom inh,Measles CPE,Mdm2 ligase inh,Yeast lifespan up,RAM network inh,BB579 growth dn
COc1ccccc1-c1nc(C#N)c(N2CCN(C(c3ccccc3)c3ccccc3)CC2)o1,72.7,n,n,n,n,n
CN(C)C(=O)c1sccc1Oc1ccc(F)cc1[N+](=O)[O-],n,x,n,x,n,x
NS(=O)(=O)c1cccc(NC(=S)NC(=O)C23CC4CC(CC(C4)C2)C3)c1,n,44.3,n,n,n,n
COc1ccc([C@H]2[C@H](C(=O)C(C)(C)C)N3N=Cc4ccccc4C3C23C(=O)OC(C)(C)OC3=O)cc1 (stereo partly drawn),n,n,n,36,n,n
COC(=O)c1c(NC(=O)CSc2nnc(C)c(=O)[nH]2)sc(C)c1C,n,x,n,x,n,x
O=C(Nc1cccn(Cc2c(Cl)cccc2Cl)c1=O)c1ccc(Cl)cc1Cl,n,n,n,n,n,n
O=C(Nc1cc(S(=O)(=O)Nc2ccc(Cl)cc2)ccc1N1CCCCC1)c1ccc(F)cc1Cl,n,n,n,n,n,n
C(=C\c1nc2ccccc2[nH]1)/c1ccccc1,93.3,n,n,n,n,n
COc1ccc(OC)c(Cc2nnc(CCC(=O)NC3C4CC5CC(C4)CC3C5)o2)c1 (stereo not drawn),x,x,n,x,n,x
CCc1ccc(C(=O)NC(C(=O)O)C(C)C)cc1 (stereo not drawn),n,38.3,n,n,n,n
O=C(Cc1cccs1)NCc1ccc(F)cc1,n,n,n,n,n,n
COc1cccc2cc(C(=O)c3ccc([N+](=O)[O-])cc3)oc12,n,x,n,x,n,x
CSCCC(NS(=O)(=O)c1ccc(Cl)cc1)C(=O)OCC(=O)NC1CC1 (stereo not drawn),n,n,n,n,n,n
O=C(O)c1cncc(C#CCC2CCCCC2)c1,x,x,n,x,x,x
CN1CCN(CCCNC(=O)Nc2cccc3ccccc23)CC1,n,44,n,n,n,n
Nn1c(-c2cccs2)nc2sc3c(c2c1=O)CCCC3,n,n,n,n,9.0,n
COC(=O)C1=C(O)C(C(=O)OC)C(c2ccc(C)cc2)C(C#N)(C#N)C1c1ccc(C)cc1 (stereo not drawn),n,n,n,x,8.5,n
CCN(c1ccccc1)S(=O)(=O)c1ccc(Cl)nc1,n,x,n,x,n,x
COC(=O)c1ccc(SCc2cnc(Cl)s2)cc1,x,n,n,n,n,n
COC(=O)c1ccc(/C=C/C(=O)c2cccc(OC)c2)cc1,n,n,n,n,n,n
CCN(CC)CCCNc1oc(-c2ccc(OC)c(OC)c2)nc1C#N,n,45,n,n,n,n
Cc1cccn2cc(-c3ccc(S(=O)(=O)N4CCOCC4)cc3)nc12,x,n,n,n,n,n
CCCOc1ccc(N2C(=O)CC(N3CCN(CCN=CC4C(=O)CC(C)(C)CC4=O)CC3)C2=O)cc1 (stereo not drawn),n,x,n,x,n,x
Nc1nc(SCCO)[nH]c(=O)c1NC(=O)c1ccccc1F,x,x,n,x,n,x
CSc1nnc2c(n1)c(C)nn2-c1ccc(C)cc1,n,38,x,x,n,n
SMILES,Insulin prom inh,Measles CPE,Mdm2 ligase inh,Yeast lifespan up,RAM network inh,BB579 growth dn
CCS(=O)(=O)NCCc1cc2c(OC)ccc(OC)c2[nH]c1=O,n,n,n,n,n,n
CCOC(=O)c1cnn2c1[nH]c(=O)c1ccccc12,n,n,n,n,n,n
CC1=NN(c2ccccc2)C(=O)C1C(=O)c1ccccc1 (stereo not drawn),x,n,n,27.6,n,n
COc1ccc(S(=O)(=O)N2CCCCC2)cc1C(C)C,n,n,n,n,10,n
CCOc1ccc(CNC(=O)CCn2c(=O)oc3ccccc32)cc1,n,n,n,n,n,n
Cn1ncc(Cl)c1C(=O)NCc1ccco1,x,x,n,x,n,x
COc1ccccc1N1CCN(Cc2cc(Br)c(O)c3ncccc23)CC1,x,n,n,n,n,97
CC(C)(C)OC(=O)C(C)(C)O/N=C(\C(=O)O)c1csc(N)n1,n,x,n,x,n,x

# Source: PubChem BioAssay
